According to ChEMBL document CHEMBL2176971 (Bioorg Med Chem Lett, 2012):

Columns and labels:
[1] = Apparent volume of distribution in rat at 2 mg/kg, iv; assay type: ADME, organism-based; set-up: dose 2 mg/kg, route intravenous; settings: in vivo, read-out: Vz
[2] = Cmax in rat at 2 mg/kg, iv; assay type: ADME, organism-based; set-up: dose 2 mg/kg, route intravenous; settings: in vivo
[3] = AUCall in rat at 2 mg/kg, iv; assay type: ADME, organism-based; set-up: dose 2 mg/kg, route intravenous; settings: plasma
[4] = Solubility of the compound; assay type: physicochemical
[5] = tested on: Rattus norvegicus; experiment: Drug metabolism in rat assessed as sulfoxide metabolite formation at 2 mg/kg, iv; assay type: ADME, organism-based; set-up: dose 2 mg/kg, route intravenous; settings: in vivo
Outline: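 Rats dosed i.v. at 2 mg/kg and plasma monitored in vivo for the sulfoxide metabolite. AUCall was also measured after 20 mg/kg oral dosing.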

[6] = tested on: Rattus norvegicus; experiment: AUCall in rat assessed as sulfoxide metabolite level at 20 mg/kg, po; assay type: ADME, organism-based, Plasma; set-up: dose 20 mg/kg, route oral; settings: in vivo
Outline: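 Rats given the parent sulfide compound orally at 20 mg/kg, with plasma monitored for its in vivo sulfoxide metabolite; exposure to that metabolite is reported as AUCall. A separate i.v. dose of 2 mg/kg in rats was also monitored for this metabolite.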

[7] = Oral bioavailability in dog at 10 mg/kg; assay type: ADME, organism-based, Canis lupus familiaris; settings: in vivo
Outline: (§1)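 Dogs dosed orally at 10 mg/kg; plasma pharmacokinetic parameters determined.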

[8] = Cmax in dog at 10 mg/kg, po; assay type: ADME, organism-based, Canis lupus familiaris; set-up: dose 10 mg/kg, route oral; settings: in vivo; outline: as §1
[9] = Tmax in dog at 10 mg/kg, po; assay type: ADME, organism-based, Canis lupus familiaris; set-up: dose 10 mg/kg, route oral; settings: in vivo; outline: as §1
[10] = AUCall in dog at 10 mg/kg, po; assay type: ADME, organism-based, Canis lupus familiaris; set-up: dose 10 mg/kg, route oral; settings: plasma
[11] = Tmax in rat at 20 mg/kg, po; assay type: ADME, organism-based; set-up: dose 20 mg/kg, route oral; settings: in vivo
[12] = Cmax in rat at 20 mg/kg, po; assay type: ADME, organism-based; set-up: dose 20 mg/kg, route oral; settings: in vivo
[13] = AUCall in rat at 20 mg/kg, po; assay type: ADME, organism-based; set-up: dose 20 mg/kg, route oral; settings: plasma
[14] = Apparent volume of distribution in dog at 2 mg/kg, iv; assay type: ADME, organism-based, Canis lupus familiaris; set-up: dose 2 mg/kg, route intravenous; settings: in vivo, read-out: Vz
[15] = Cmax in dog at 2 mg/kg, iv; assay type: ADME, organism-based, Canis lupus familiaris; set-up: dose 2 mg/kg, route intravenous; settings: in vivo
[16] = AUCall in dog at 2 mg/kg, iv; assay type: ADME, organism-based, Canis lupus familiaris; set-up: dose 2 mg/kg, route intravenous; settings: plasma
[17] = Oral bioavailability in rat at 20 mg/kg; assay type: ADME, organism-based; settings: in vivo

COC(=O)c1ccc2c(c1)c1c(n2CCCNc2nc(OC)cc(OC)n2)CCCC1
Vd [1]: 11.3 L/kg | Cmax [2]: 182 ng/mL | AUC [3]: 521 ng·h/mL

COc1cc(OC)nc(NCCCn2c3c(c4cc(S(C)(=O)=O)ccc42)CCCC3)n1
Vd [1]: 3.51 L/kg | Cmax [2]: 1080 ng/mL | AUC [3]: 902 ng·h/mL

CCc1cc(CC)nc(OCCCn2c3c(c4cc(-c5nc(C)no5)ccc42)CCCC3)n1
Vd [1]: 18.9 L/kg | Cmax [2]: 1050 ng/mL | AUC [3]: 497 ng·h/mL

Cc1noc(-c2ccc3c(c2)c2c(n3CCCS(=O)(=O)N(C)C)CCCC2)n1
Vd [1]: 3.96 L/kg | Cmax [2]: 1240 ng/mL | AUC [3]: 520 ng·h/mL

Cc1noc(-c2ccc3c(c2)c2c(n3CCCOc3cc(F)cc(F)c3)CCCC2)n1
Vd [1]: 22.1 L/kg | Cmax [2]: 821 ng/mL | AUC [3]: 404 ng·h/mL

Cc1noc(-c2ccc3c(c2)c2c(n3CCCSc3cc(F)cc(F)c3)CCCC2)n1
solubility [4]: > 1000 µg/mL | Drug metabolism [5]: Not Active | AUC [6]: 143 ng·h/mL | bioavailability [7]: 34% | Cmax [8]: 625 ng/mL | Tmax [9]: 2 h | AUC [10]: 2010 ng·h/mL | Tmax [11]: 2.33 h | Cmax [12]: 955 ng/mL | AUC [13]: 4230 ng·h/mL | Vd [14]: 1.8 L/kg | Cmax [15]: 3880 ng/mL | AUC [16]: 1750 ng·h/mL | Vd [1]: 3.64 L/kg | Cmax [2]: 2990 ng/mL | AUC [3]: 1180 ng·h/mL

Cc1noc(-c2ccc3c(c2)c2c(n3CC(F)COc3cc(F)cc(F)c3)CCCC2)n1 (stereo not drawn)
bioavailability [17]: 38% | Tmax [11]: 2.67 h | Cmax [12]: 747 ng/mL | AUC [13]: 3140 ng·h/mL | Vd [1]: 5.52 L/kg | Cmax [2]: 1710 ng/mL | AUC [3]: 691 ng·h/mL
